Reference: ChEMBL document CHEMBL3046199, “Synthesis and antiviral activities of pyrazole derivatives containing an oxime moiety” (J Agric Food Chem, 2008)

Tests used:
Tobacco mosaic virus [1] = test: In vivo antiviral activity against Tobacco mosaic virus (TMV) infected left side of tobacco leaves assessed as curative effect at 500 ug/ml treated after viral inoculation measured at 3-4 days after viral challenge; type: functional
Tobacco mosaic virus [2] = test: In vivo antiviral activity against Tobacco mosaic virus (TMV) infected left side of tobacco leaves assessed as inactivation effect at 500 ug/ml co-incubated with virus for 30 min before inoculation onto leaves measured at 3-4 days after viral challenge; type: functional
Tobacco mosaic virus [3] = test: In vivo antiviral activity against Tobacco mosaic virus (TMV) infected left side of tobacco leaves assessed as protective effect at 500 ug/ml treated 12 hr before viral inoculation measured at 3-4 days after viral challenge; type: functional
How it was run: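 TMV purified from inoculated N. tabacum upper leaves (ground in phosphate buffer, filtered, centrifuged at 10000g, twice PEG-treated, all at 4 °C), concentration from A260. Compound solution smeared on left half of same-age N. tabacum leaves, solvent on right half as control. Leaves inoculated 12 h later by brush with 6 × 10^-3 mg/mL TMV over silicon carbide. Local lesions counted 3-4 days post-inoculation, three repetitions. Inhibition % = (control lesions − treated lesions)/control lesions × 100.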

Tobacco mosaic virus [4] = test: In vivo antiviral activity against Tobacco mosaic virus (TMV) infected left side of tobacco leaves assessed as inactivation effect at 62.5 ug/ml co-incubated with virus for 30 min before inoculation onto leaves measured at 3-4 days after viral challenge; type: functional
Tobacco mosaic virus [5] = test: In vivo antiviral activity against Tobacco mosaic virus (TMV) infected left side of tobacco leaves assessed as inactivation effect at 125 ug/ml co-incubated with virus for 30 min before inoculation onto leaves measured at 3-4 days after viral challenge; type: functional
Tobacco mosaic virus [6] = test: In vivo antiviral activity against Tobacco mosaic virus (TMV) infected left side of tobacco leaves assessed as inactivation effect at […] ug/ml co-incubated with virus for 30 min before inoculation onto leaves measured at 3-4 days after viral challenge; type: functional
Tobacco mosaic virus [7] = test: In vivo antiviral activity against Tobacco mosaic virus (TMV) infected left side of tobacco leaves assessed as inactivation effect co-incubated with virus for 30 min before inoculation onto leaves measured at 3-4 days after viral challenge; type: functional, organism-based
Tobacco mosaic virus [8] = test: In vivo antiviral activity against Tobacco mosaic virus (TMV) infected left side of tobacco leaves assessed as inactivation effect at 250 ug/ml co-incubated with virus for 30 min before inoculation onto leaves measured at 3-4 days after viral challenge; type: functional

Structure (SMILES) | Activity (Tobacco mosaic virus [1]) | Activity (Tobacco mosaic virus [2]) | Activity (Tobacco mosaic virus [3]) | Activity (Tobacco mosaic virus [4]) | Activity (Tobacco mosaic virus [5]) | Activity (Tobacco mosaic virus [6]) | EC50 (Tobacco mosaic virus [7]) | Activity (Tobacco mosaic virus [8])
Cc1nn(-c2ccccc2)c(Sc2ccc(F)cc2)c1/C=N/OCc1ccc(Cl)nc1 | 24% | 65.9% | 18.9% | – | – | – | – | –
Cc1ccc(Sc2c(/C=N/OCc3c(C)nn(-c4ccc(C)cc4)c3Cl)c(C)nn2-c2ccc(Cl)cc2)cc1 | 18.9% | 36.7% | 21% | – | – | – | – | –
Cc1nn(-c2cccc(Cl)c2)c(S(=O)(=O)c2ccc(F)cc2)c1/C=N/OCc1ccc(Cl)nc1 | 11% | 30% | 12.9% | – | – | – | – | –
Cc1nn(-c2ccc(Cl)cc2)c(S(=O)(=O)c2ccc(F)cc2)c1/C=N/OCc1ccc(Cl)nc1 | 7.7% | 44.1% | 42.2% | – | – | – | – | –
CNCC(=O)N[C@@H](CO)C(=O)N[C@H]1[C@H](O)[C@@H](O)[C@H](n2ccc(N)nc2=O)O[C@@H]1C(N)=O [NINGNANMYCIN] | 54.8% | 98% | 57% | 59.9% | 72% | 44% | 52.7 µg/mL | 81.1%
COc1ccc(Sc2c(/C=N/OCc3ccc(Cl)nc3)c(C)nn2-c2ccc(Cl)cc2)cc1 | 12.9% | 34.5% | 22% | – | – | – | – | –
COc1ccc(S(=O)(=O)c2c(/C=N/OCc3ccc(Cl)nc3)c(C)nn2-c2ccccc2)cc1 | 15.6% | 30.1% | 29.8% | – | – | – | – | –
Cc1nn(-c2ccccc2)c(S(=O)(=O)c2ccc(F)cc2)c1/C=N/OCc1ccc(Cl)nc1 | 21.7% | 20.6% | 40.2% | – | – | – | – | –
Cc1ccc(-n2nc(C)c(/C=N/OCc3c(C)nn(-c4ccc(Cl)cc4)c3Cl)c2Sc2ccc(F)cc2)cc1 | 31.9% | 43% | 19% | – | – | – | – | –
Cc1ccc(Sc2c(/C=N/OCc3ccc(Cl)nc3)c(C)nn2-c2ccccc2)cc1 | 47% | 90.4% | 31.3% | 55.1% | 69.2% | 40.1% | 58.7 µg/mL | 76%
Cc1ccc(S(=O)(=O)c2c(/C=N/OCc3ccc(Cl)nc3)c(C)nn2-c2ccc(Cl)cc2)cc1 | 9.2% | 33.3% | 31.3% | – | – | – | – | –
Cc1nn(-c2ccc(Cl)cc2)c(Sc2ccc(F)cc2)c1/C=N/OCc1ccc(Cl)nc1 | 37.3% | 80.6% | 43.5% | 51.2% | 53% | 40.6% | 65.3 µg/mL | 65.7%
Cc1ccc(Sc2c(/C=N/OCc3ccc(Cl)nc3)c(C)nn2-c2ccc(Cl)cc2)cc1 | 26% | 61.2% | 37.7% | – | – | – | – | –
Cc1nn(-c2cccc(Cl)c2)c(Sc2ccc(F)cc2)c1/C=N/OCc1ccc(Cl)nc1 | 34.3% | 61.7% | 28.6% | – | – | – | – | –
Cc1ccc(Sc2c(/C=N/OCc3c(C)nn(-c4ccc(C)cc4)c3Cl)c(C)nn2-c2ccc(C)cc2)cc1 | 38.9% | 51.2% | 44.8% | – | – | – | – | –
Cc1ccc(-n2nc(C)c(CO/N=C/c3c(C)nn(-c4ccc(C)cc4)c3Sc3ccc(F)cc3)c2Cl)cc1 | 22% | 50.9% | 41% | – | – | – | – | –
Cc1nn(-c2ccccc2)c(Sc2ccc(F)cc2)c1/C=N/OCc1c(C)nn(-c2ccc(Cl)cc2)c1Cl | 35.6% | 55.9% | 32% | – | – | – | – | –
Cc1ccc(Sc2c(/C=N/OCc3ccc(Cl)nc3)c(C)nn2-c2ccc(C)cc2)cc1 | 32.1% | 61% | 15.7% | – | – | – | – | –
Cc1ccc(-n2nc(C)c(/C=N/OCc3ccc(Cl)nc3)c2S(=O)(=O)c2ccc(F)cc2)cc1 | 22% | 11% | 28.2% | – | – | – | – | –
COc1ccc(Sc2c(/C=N/OCc3ccc(Cl)nc3)c(C)nn2-c2ccccc2)cc1 | 26.6% | 71.2% | 16.4% | 41% | 48.9% | 32% | 115 µg/mL | 65%
Cc1ccc(-n2nc(C)c(/C=N/OCc3ccc(Cl)nc3)c2Sc2ccc(F)cc2)cc1 | 22% | 56.6% | 31% | – | – | – | – | –
Cc1ccc(S(=O)(=O)c2c(/C=N/OCc3ccc(Cl)nc3)c(C)nn2-c2ccccc2)cc1 | 9% | 45% | 28% | – | – | – | – | –
COc1ccc(S(=O)(=O)c2c(/C=N/OCc3ccc(Cl)nc3)c(C)nn2-c2ccc(Cl)cc2)cc1 | 3.6% | 30.9% | 16.4% | – | – | – | – | –
